From ChEMBL document CHEMBL2062435, “Synthesis and in vitro antibacterial activity of gemifloxacin derivatives containing a substituted benzyloxime moiety” (2012)

Key:
Format in all cases: functional
[1] = system: Pseudomonas aeruginosa; test: Antimicrobial activity against Pseudomonas aeruginosa 10-12 after 18-24 hrs by two-fold serial dilution method
In short: (§1)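 Agar-medium twofold serial dilution against Gram-positive and Gram-negative strains; MIC taken as the lowest compound concentration giving complete inhibition of bacterial growth after incubation at 35 °C for 18-24 h.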

[2] = system: Staphylococcus epidermidis; test: Antimicrobial activity against extended spectrum beta-lactamases-producing methicillin-sensitive Staphylococcus epidermidis 10-11 after 18-24 hrs by two-fold serial dilution method; in short: as §1
[3] = system: Pseudomonas aeruginosa; test: Antimicrobial activity against extended spectrum beta-lactamases-producing Pseudomonas aeruginosa 10-18 after 18-24 hrs by two-fold serial dilution method; in short: as §1
[4] = system: Klebsiella pneumoniae; test: Antimicrobial activity against extended spectrum beta-lactamases-producing Klebsiella pneumoniae 10-3 after 18-24 hrs by two-fold serial dilution method; in short: as §1
[5] = system: Pseudomonas aeruginosa; test: Antimicrobial activity against extended spectrum beta-lactamases-producing Pseudomonas aeruginosa 10-20 after 18-24 hrs by two-fold serial dilution method; in short: as §1
[6] = system: Staphylococcus aureus; test: Antimicrobial activity against Staphylococcus aureus ATCC […] after 18-24 hrs by two-fold serial dilution method; in short: as §1
[7] = system: Klebsiella pneumoniae; test: Antimicrobial activity against extended spectrum beta-lactamases-producing Klebsiella pneumoniae 10-1 after 18-24 hrs by two-fold serial dilution method; in short: as §1
[8] = system: Staphylococcus epidermidis; test: Antimicrobial activity against extended spectrum beta-lactamases-producing methicillin-sensitive Staphylococcus epidermidis 10-13 after 18-24 hrs by two-fold serial dilution method; in short: as §1
[9] = system: Staphylococcus epidermidis; test: Antimicrobial activity against extended spectrum beta-lactamases-producing methicillin-resistant Staphylococcus epidermidis 10-10 after 18-24 hrs by two-fold serial dilution method
In short: (§2)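 Agar twofold serial dilution MIC against clinical isolates. MIC was taken as the lowest concentration giving complete inhibition of bacterial growth after incubation at 35 °C for 18-24 h.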

[10] = system: Pseudomonas aeruginosa; test: Antimicrobial activity against extended spectrum beta-lactamases-producing Pseudomonas aeruginosa 10-5 after 18-24 hrs by two-fold serial dilution method; in short: as §1
[11] = system: Enterococcus faecalis; test: Antimicrobial activity against Enterococcus faecalis 10-5 after 18-24 hrs by two-fold serial dilution method; in short: as §1
[12] = system: Escherichia coli; test: Antimicrobial activity against Escherichia coli 10-1 after 18-24 hrs by two-fold serial dilution method; in short: as §1
[13] = system: Klebsiella pneumoniae; test: Antimicrobial activity against extended spectrum beta-lactamases-producing Klebsiella pneumoniae 10-2 after 18-24 hrs by two-fold serial dilution method; in short: as §1
[14] = system: Staphylococcus aureus; test: Antimicrobial activity against extended spectrum beta-lactamases-producing methicillin-resistant Staphylococcus aureus 10-11 after 18-24 hrs by two-fold serial dilution method; in short: as §2
[15] = system: Klebsiella pneumoniae; test: Antimicrobial activity against Klebsiella pneumoniae 10-2 after 18-24 hrs by two-fold serial dilution method; in short: as §1
[16] = system: Escherichia coli; test: Antimicrobial activity against Escherichia coli 10-2 after 18-24 hrs by two-fold serial dilution method; in short: as §1
[17] = system: Escherichia coli; test: Antimicrobial activity against Escherichia coli ATCC 25922 after 18-24 hrs by two-fold serial dilution method; in short: as §1
[18] = system: Escherichia coli; test: Antimicrobial activity against Escherichia coli 10-3 after 18-24 hrs by two-fold serial dilution method; in short: as §1
[19] = system: Escherichia coli; test: Antimicrobial activity against extended spectrum beta-lactamases-producing Escherichia coli 10-2 after 18-24 hrs by two-fold serial dilution method; in short: as §1
[20] = system: Streptococcus pneumoniae; test: Antimicrobial activity against extended spectrum beta-lactamases-producing Streptococcus pneumoniae 10-4 after 18-24 hrs by two-fold serial dilution method; in short: as §1
[21] = system: Klebsiella pneumoniae; test: Antimicrobial activity against Klebsiella pneumoniae 10-4 after 18-24 hrs by two-fold serial dilution method; in short: as §1
[22] = system: Klebsiella pneumoniae; test: Antimicrobial activity against Klebsiella pneumoniae 10-3 after 18-24 hrs by two-fold serial dilution method; in short: as §1
[23] = system: Pseudomonas aeruginosa; test: Antimicrobial activity against extended spectrum beta-lactamases-producing Pseudomonas aeruginosa 10-15 after 18-24 hrs by two-fold serial dilution method; in short: as §1
[24] = system: Pseudomonas aeruginosa; test: Antimicrobial activity against extended spectrum beta-lactamases-producing Pseudomonas aeruginosa 10-9 after 18-24 hrs by two-fold serial dilution method; in short: as §1
[25] = system: Staphylococcus epidermidis; test: Antimicrobial activity against extended spectrum beta-lactamases-producing methicillin-sensitive Staphylococcus epidermidis 10-15 after 18-24 hrs by two-fold serial dilution method; in short: as §1
[26] = system: Staphylococcus epidermidis; test: Antimicrobial activity against extended spectrum beta-lactamases-producing methicillin-resistant Staphylococcus epidermidis 10-13 after 18-24 hrs by two-fold serial dilution method; in short: as §2
[27] = system: Staphylococcus aureus; test: Antimicrobial activity against extended spectrum beta-lactamases-producing methicillin-sensitive Staphylococcus aureus 10-14 after 18-24 hrs by two-fold serial dilution method; in short: as §1
[28] = system: Escherichia coli; test: Antimicrobial activity against extended spectrum beta-lactamases-producing Escherichia coli 10-3 after 18-24 hrs by two-fold serial dilution method; in short: as §1
[29] = system: Escherichia coli; test: Antimicrobial activity against extended spectrum beta-lactamases-producing Escherichia coli 10-4 after 18-24 hrs by two-fold serial dilution method; in short: as §1
[30] = system: Enterococcus faecalis; test: Antimicrobial activity against Enterococcus faecalis 10-6 after 18-24 hrs by two-fold serial dilution method; in short: as §1
[31] = system: Staphylococcus aureus; test: Antimicrobial activity against extended spectrum beta-lactamases-producing methicillin-sensitive Staphylococcus aureus 10-13 after 18-24 hrs by two-fold serial dilution method; in short: as §1
[32] = system: Enterococcus faecium; test: Antimicrobial activity against Enterococcus faecium 10-5 after 18-24 hrs by two-fold serial dilution method; in short: as §1
[33] = system: Streptococcus pneumoniae; test: Antimicrobial activity against extended spectrum beta-lactamases-producing Streptococcus pneumoniae 10-1 after 18-24 hrs by two-fold serial dilution method; in short: as §1
[34] = system: Enterococcus faecium; test: Antimicrobial activity against Enterococcus faecium 10-9 after 18-24 hrs by two-fold serial dilution method; in short: as §1
[35] = system: Staphylococcus aureus; test: Antimicrobial activity against extended spectrum beta-lactamases-producing methicillin-resistant Staphylococcus aureus 10-15 after 18-24 hrs by two-fold serial dilution method; in short: as §2
[36] = system: Enterococcus faecalis; test: Antimicrobial activity against Enterococcus faecalis 10-7 after 18-24 hrs by two-fold serial dilution method; in short: as §1

Row | SMILES | MIC [1] [µg/mL] | MIC [2] [µg/mL] | MIC [3] [µg/mL] | MIC [4] [µg/mL] | MIC [5] [µg/mL] | MIC [6] [µg/mL] | MIC [7] [µg/mL] | MIC [8] [µg/mL] | MIC [9] [µg/mL] | MIC [10] [µg/mL] | MIC [11] [µg/mL] | MIC [12] [µg/mL] | MIC [13] [µg/mL] | MIC [14] [µg/mL] | MIC [15] [µg/mL] | MIC [16] [µg/mL] | MIC [17] [µg/mL] | MIC [18] [µg/mL] | MIC [19] [µg/mL] | MIC [20] [µg/mL] | also measured
1 | CS(=O)(=O)O.NCC1CN(c2nc3c(cc2F)c(=O)c(C(=O)O)cn3C2CC2)C/C1=N\OCc1cc2c(cc1Cl)OCO2 (racemic) | 8 | 0.25 | 16 | > 128 | 4 | 0.015 | > 128 | 8 | 2 | 8 | 1 | > 128 | > 128 | 2 | > 128 | 16 | 0.25 | 16 | 128 | 2 | MIC [21]: 128 µg/mL; MIC [22]: 8 µg/mL; MIC [23]: 32 µg/mL; MIC [24]: 8 µg/mL; MIC [25]: 2 µg/mL; MIC [26]: 2 µg/mL; MIC [27]: 0.06 µg/mL; MIC [28]: > 128 µg/mL; MIC [29]: 8 µg/mL; MIC [30]: 8 µg/mL; MIC [31]: 0.03 µg/mL; MIC [32]: 8 µg/mL; MIC [33]: 0.5 µg/mL; MIC [34]: 8 µg/mL; MIC [35]: 1 µg/mL; MIC [36]: 4 µg/mL
2 | COc1cccc(OC)c1CO/N=C1\CN(c2nc3c(cc2F)c(=O)c(C(=O)O)cn3C2CC2)CC1CN.CS(=O)(=O)O (racemic) | 4 | 0.125 | 8 | > 128 | 2 | 0.03 | 64 | 2 | 0.25 | 4 | 0.5 | > 128 | 64 | 1 | > 128 | 8 | 0.25 | 8 | > 128 | 0.25 | MIC [21]: > 128 µg/mL; MIC [22]: 8 µg/mL; MIC [23]: 4 µg/mL; MIC [24]: 4 µg/mL; MIC [25]: 0.5 µg/mL; MIC [26]: 0.25 µg/mL; MIC [27]: 0.125 µg/mL; MIC [28]: 16 µg/mL; MIC [29]: 4 µg/mL; MIC [30]: 2 µg/mL; MIC [31]: 0.125 µg/mL; MIC [32]: 8 µg/mL; MIC [33]: 0.125 µg/mL; MIC [34]: 8 µg/mL; MIC [35]: 0.5 µg/mL; MIC [36]: 1 µg/mL
3 | CS(=O)(=O)O.NCC1CN(c2nc3c(cc2F)c(=O)c(C(=O)O)cn3C2CC2)C/C1=N\OCc1ccc(OCc2ccccc2)cc1 (racemic) | 16 | 1 | 2 | 8 | 16 | 2 | > 128 | 16 | 4 | 16 | 8 | 0.03 | > 128 | 4 | 16 | 0.25 | 4 | 0.125 | > 128 | 8 | MIC [21]: > 128 µg/mL; MIC [22]: 2 µg/mL; MIC [23]: 8 µg/mL; MIC [24]: 2 µg/mL; MIC [25]: 4 µg/mL; MIC [26]: 4 µg/mL; MIC [27]: 1 µg/mL; MIC [28]: > 128 µg/mL; MIC [29]: 0.06 µg/mL; MIC [30]: 32 µg/mL; MIC [31]: 1 µg/mL; MIC [32]: 32 µg/mL; MIC [33]: 2 µg/mL; MIC [34]: 32 µg/mL; MIC [35]: 8 µg/mL; MIC [36]: 16 µg/mL
4 | COc1cc(CO/N=C2\CN(c3nc4c(cc3F)c(=O)c(C(=O)O)cn4C3CC3)CC2CN)cc(Cl)c1OC.CS(=O)(=O)O (racemic) | 16 | 2 | 16 | > 128 | 8 | < 0.008 | > 128 | 0.015 | 2 | 16 | 0.25 | > 128 | > 128 | 4 | 128 | 16 | 0.015 | 128 | > 128 | 0.03 | MIC [21]: > 128 µg/mL; MIC [22]: 8 µg/mL; MIC [23]: 32 µg/mL; MIC [24]: 16 µg/mL; MIC [25]: 4 µg/mL; MIC [26]: 0.25 µg/mL; MIC [27]: 0.015 µg/mL; MIC [28]: > 128 µg/mL; MIC [29]: 16 µg/mL; MIC [30]: 4 µg/mL; MIC [31]: 0.015 µg/mL; MIC [32]: 8 µg/mL; MIC [33]: 0.06 µg/mL; MIC [34]: 16 µg/mL; MIC [35]: 0.25 µg/mL; MIC [36]: 2 µg/mL
5 | COc1cc(F)c(CO/N=C2\CN(c3nc4c(cc3F)c(=O)c(C(=O)O)cn4C3CC3)CC2CN)cc1OC.CS(=O)(=O)O (racemic) | > 128 | 1 | > 128 | > 128 | > 128 | 0.03 | > 128 | 0.03 | 0.5 | > 128 | 0.25 | > 128 | > 128 | 1 | > 128 | > 128 | 0.125 | > 128 | > 128 | 0.03 | MIC [21]: > 128 µg/mL; MIC [22]: > 128 µg/mL; MIC [23]: > 128 µg/mL; MIC [24]: > 128 µg/mL; MIC [25]: 2 µg/mL; MIC [26]: 0.25 µg/mL; MIC [27]: 0.03 µg/mL; MIC [28]: > 128 µg/mL; MIC [29]: > 128 µg/mL; MIC [30]: 2 µg/mL; MIC [31]: 0.03 µg/mL; MIC [32]: 4 µg/mL; MIC [33]: 0.25 µg/mL; MIC [34]: 8 µg/mL; MIC [35]: 0.125 µg/mL; MIC [36]: 1 µg/mL
